From PubChem
An excerpt weighted towards active compounds, which were near 2.2% of everything screened.
S100A4 MyoIIA: inhibitors of S100A4-myosin IIA peptide binding, primary screen, biochemical, fluorescence polarization, TAMRA-MyoIIA peptide. Protein S100-A4 (Homo sapiens), P26447. hit rate 0.14% among 360,000. inhibition, % at 10.7 µM. AID 652163, 2013;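 active means mean inhibition of at least 70% across replicates, with every replicate also reaching that level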
Target sequence (P26447 whole entry, looked up): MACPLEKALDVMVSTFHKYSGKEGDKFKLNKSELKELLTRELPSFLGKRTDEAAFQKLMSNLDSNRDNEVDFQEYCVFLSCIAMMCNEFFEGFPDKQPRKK
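incubation = readout 5 min after mixing, signal stable up to 60 min | system = S100A4 monomer protein | buffer or medium = HEPES pH 7.2 with CaCl2, KCl, NaCl, DTT, Triton | benchmarks = neutral control DMSO, positive control TFP | also added = fluorescent myosin IIA peptide, 5 nM | compound dosing = one concentration per compound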
F508del corr: F508del CFTR correction, initial screen, CFBE line, single point; CFBE cells, YFP halide quenching; stimulated with forskolin plus potentiator P3; % fluorescence drop versus neutral controls; activity (quench increase), % at 7.58 µM; hit rate 0.36% among 350,000; AID 720511, 2013;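 active means mean added fluorescence quench of at least 8% versus neutral control, with both replicates also reaching 8%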;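 further: cells transiently co-express mutant CFTR-F508del with the halide-sensitive YFP; corrector assay measuring rescue of mutant channel to the surface after 24 h compound exposure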
dFosB activator: activators of delta FosB homodimer, primary screen, biochemical, fluorescence polarization, TAMRA-CDK5 oligo, single point; purified delta FosB; percent of positive-control signal above neutral wells; Protein FosB (Mus musculus), P13346; activation, % at 25 µM; hit rate 0.99% among 340,000; AID 493131, 2011;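 active means mean activation above about 17%, with every replicate also reaching it, limit read from the data, passing the limit was not always enough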
FGF22 binding: binders of human FGF22 protein, primary screen, FGF22 synaptogenesis inhibitor project, biophysical, thermal shift, single point; activity (Tm shift, normalised), % at 9.99 µM; Fibroblast growth factor 22 (Homo sapiens), Q9HCT0; recombinant FGF22 thermal shift, SYPRO orange fluorescence; percent of sucrose octasulfate shift, DMSO zero; AID 651658, 2012; hit rate 1.5% among 340,000;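 active means mean Tm shift, scaled 0 neutral to 100 positive control, at about 1.3% or above, every replicate too, limit read from the data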
Target sequence (Q9HCT0 whole entry, looked up): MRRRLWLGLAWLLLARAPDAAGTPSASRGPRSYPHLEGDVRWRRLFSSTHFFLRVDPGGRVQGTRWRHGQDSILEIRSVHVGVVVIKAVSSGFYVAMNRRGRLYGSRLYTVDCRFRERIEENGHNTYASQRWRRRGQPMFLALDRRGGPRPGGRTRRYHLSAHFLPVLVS
Active calls of the source: *; · = no result shown.

SMILES	S100A4 MyoIIA	F508del corr	dFosB activator	FGF22 binding
COCCN(C(=O)C(=O)NC1CCCC1)C(C(=O)NC1CCCC1)c1ccccc1F (configuration not stated)	2	3	2	44*
CC(=O)Nc1ccc(N2C(=O)c3cccc4c(O)ccc(c34)C2=O)cc1	-5	5	-13	0
CN(C)CCNc1ccc2ncn3c4ccc(O)cc4c(=O)c1c23	3	21*	64*	-1
Cc1ccccc1NC(=O)/C=C1\SC(=O)NC1=O	6	-1	7	44*
CC(C)NC(=O)Nc1ccc2c(c1)C(=O)N([C@@H](C)CO)C[C@H](C)[C@@H](CN(C)C(=O)NC(C)C)OCCCC[C@H](C)O2	8	-1	·	0
CCN1C(=O)[C@H]2[C@@H](c3ccc(-c4ccc5c(c4)OCO5)c(OC)c3)N[C@@](C)(C(=O)OC)[C@H]2C1=O	99*	-1	-9	0
CN/N=C/c1ccc(C#N)cc1	6	-4	-3	43*
CCN(CC)CCN1C(=O)C(=O)/C(=C(/O)c2ccc(S(=O)(=O)N3CCOCC3)cc2)C1c1ccc(C(C)C)cc1 (configuration not stated)	-4	1	-7	0
CC1=[N+](C)N(c2ccccc2)C(=O)C1N=Cc1c(Cl)cccc1Cl (configuration not stated)	-3	-3	-2	43*
O=C(CCn1nnc2ccccc21)N/N=C\Cc1ccccc1	-9	-3	-1	43*
O=C(Cc1ccccn1)N[C@@H]1CC[C@H](CC(=O)N2CCCCC2)O[C@H]1CO	6	0	·	0
CCOc1cc(/C=C2/NC(=O)N(CC(=O)Nc3cccc(C)c3)C2=O)ccc1OC	0	·	-6	·
O=C1c2ccccc2/C(=C\c2ccc(Br)nc2)N1c1ccccc1	1	0	·	43*
Cn1cc([N+](=O)[O-])c(C(=O)Nc2ccc(-c3nc4ccccc4[nH]3)cc2)n1	-1	-9	-4	0
NC(N)=NC(N)=Nc1ccc2ccccc2c1	-9	2	6	44*
CC(C)N(C[C@H]1[C@H](c2ccccc2)[C@H](CO)N1S(C)(=O)=O)C(=O)CN(C)C	4	3	·	0
CCOC(=O)N1CCC(NC(=O)c2ccc3c(c2)N=C(C)c2c(C)ccc(C)c2S3)CC1	0	11*	-3	0
Cn1c(-c2ccc(F)cc2)cnc1SCC(=O)Nc1ccccc1	0	0	-6	0
O=[N+]([O-])c1ccc(CSc2nc3ccccc3[nH]2)cc1	3	·	-2	0
O=C(c1ccc(OCCN2CCCCC2)cc1)c1c(-c2ccc(O)cc2)sc2cc(O)ccc12	3	3	34*	0
O=C1NC(=O)C2(Br)Nc3ccc(Br)cc3C(=O)C2N1 (configuration not stated)	1	-3	3	1.4*
COc1ccc(CNC(=O)/C(C)=C\C(=O)O)cc1	-1	1	1	43*
COc1ccc(S(=O)(=O)N(C)C[C@@H]2Oc3c(NS(=O)(=O)c4ccc(F)cc4)cccc3C(=O)N([C@H](C)CO)C[C@@H]2C)cc1	·	1	·	0
CC(=O)N1CCN(C(=O)CCc2nc3ccccc3c(=O)[nH]2)CC1	-5	2	-2	0
COc1c(C=O)c2c(c(OC)c1OC)-c1ccc(OC)c(=O)cc1C(NC(C)=O)CC2 (configuration not stated)	-3	11*	-3	0
SMILES	S100A4 MyoIIA	F508del corr	dFosB activator	FGF22 binding
Cc1ccc(S(=O)(=O)N(C)C[C@H]2Oc3ccc(NC(=O)Nc4ccc(C(F)(F)F)cc4)cc3C(=O)N([C@H](C)CO)C[C@H]2C)cc1	22	2	·	2.7*
C[C@@H]1CN([C@@H](C)CO)C(=O)c2cc(NC(=O)Nc3ccc(C(F)(F)F)cc3)ccc2O[C@H]1CN(C)C(=O)Nc1ccc(C(F)(F)F)cc1	-35	-5	·	1
CN(C)C(=O)c1cccc(-c2ccc3c(c2)[C@H]2[C@H](CCN2C(=O)C2CC2)[C@@H](CO)N3)c1	78*	-4	·	-1
O=C(N/N=C\c1ccc(-c2ccc([N+](=O)[O-])cc2)o1)c1ccc2c(c1)OCO2	·	·	-7	·
COc1ccc(C2=CC(=O)CC(c3ccc(OC)cc3)C2)cc1 (configuration not stated)	-14	0	-10	1
C[C@@H]1CCCCO[C@H](CN(C)CC2CCCCC2)[C@@H](C)CN([C@H](C)CO)C(=O)c2cc(NC(=O)c3ccccc3)ccc2O1	0	0	·	0
Cc1ccccc1CN1N=C(/C=C/c2ccccc2)CCC1=O	-3	-2	-2	45*
CN1C[C@@H](O)COC[C@@H]2O[C@H](CC(=O)NC3CCC3)CC[C@H]21	·	-4	·	0
O=C(C[C@H]1C=C[C@H](NC(=O)c2cccc(F)c2)[C@H](CO)O1)NCCN1CCCC1	4	0	·	0
COCC(=O)N1C[C@H]2[C@@H](c3ccccc31)[C@H](CO)N2C(=O)c1ccncc1	2	-1	·	-1
COc1ccc(OC)c(-c2csc(NC(=O)CSc3nnnn3C)n2)c1	-10	4	33*	0
CCOC(=O)c1c(CN(C)C)n(-c2ccccc2)c2cc(Br)c(OC)cc12	-6	·	-15	1
Cc1cc(C)nc(NC(=O)c2ccc(COc3ccccc3Cl)cc2)c1	5	-2	-3	44*
C[C@@H]1CN([C@@H](C)CO)S(=O)(=O)c2ccc(-c3cncnc3)cc2O[C@H]1CN(C)C(=O)CN(C)C	2	0	·	0
COc1ccc(C(=O)COC(=O)CN2C(=O)c3ccccc3C2=O)c(OC)c1	1	-1	19*	0
COc1cccc(NC(=O)N(C)C[C@@H]2Oc3cc(C#Cc4ccccc4)ccc3S(=O)(=O)N([C@@H](C)CO)C[C@H]2C)c1	·	2	·	0
N#CC(=C(O)COC(=O)c1ccc2c(c1)OCCO2)c1nc2ccccc2[nH]1	1	-2	7	0
CC1CCCC(NC(=O)COC(=O)[C@@H](NC(=O)c2ccco2)C(C)C)C1C (some centres not stated)	-16	0	-2	45*
COc1cccc(/C=N/NC(=O)C(=O)N2CCCCCC2)c1O	-1	5	-1	-1
CCCNC(=O)[C@@H]1[C@@H](CO)[C@@H]2Cn3c(ccc(-c4cccnc4)c3=O)[C@@H]2N1Cc1cocn1	6	-3	·	·
CN(C)S(=O)(=O)c1ccc2nnn(O)c2c1	-1	-1	-11	43*
O=C(N/N=C/c1sc(=O)n(Cc2ccc(Br)cc2)c1Cl)c1ccco1	4	0	35*	0
CC(C)NC(=O)Nc1ccc2c(c1)CC(=O)N([C@H](C)CO)C[C@H](C)[C@H](CN(C)S(=O)(=O)c1ccc(F)cc1)O2	11	-1	·	0
CC(C)NC(=O)NCC[C@H]1CC[C@@H](NC(=O)CN(C)C)[C@@H](CO)O1	42	0	·	0
CCCc1nc2sc3c(c2c(=O)[nH]1)CCCC3	0	0	-2	43*
